Data taken from ChEMBL document CHEMBL2390837, “Synthesis, cytotoxic activity and DNA-interaction studies of novel anthraquinone-thiosemicarbazones with tautomerizable methylene group” (Eur J Med Chem, 2013).
Active and inactive are the calls of the source. No cut-off for these calls is given here.

Columns and labels:
K562 = assay: Cytotoxicity against human K562 cells after 72 hrs by MTT assay; format: functional, cell-based; details: K562, 72 h
In short: (§1)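 Cells seeded in 96-well plates: HeLa 2000, MDA-MB-361 7000, MDA-MB-453 3000, K562, A549 and MRC-5 5000 per well. Compounds added at 5–100 μM (final), DMSO ≤0.5%, in RPMI-1640 with 10% FBS. Added after 24 h, except K562 at 2 h after seeding. Exposure 72 h, then MTT 4 h at 37 °C, SDS solubilization, A570 read. IC50 is the mean ± SD of three independent experiments.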

MDA-MB-361 = assay: Cytotoxicity against human MDA-MB-361 cells after 72 hrs by MTT assay; format: functional, cell-based; details: MDA-MB-361, 72 h; in short: as §1
HeLa [1] = assay: Cytotoxicity against human HeLa cells after 72 hrs by MTT assay; format: functional, cell-based; in short: as §1
MDA-MB-453 = assay: Cytotoxicity against human MDA-MB-453 cells after 72 hrs by MTT assay; format: functional, cell-based; details: MDA-MB-453, 72 h; in short: as §1
MRC5 = assay: Cytotoxicity against human MRC5 cells after 72 hrs by MTT assay; format: cell-based; details: MRC5, 72 h; in short: as §1
A549 = assay: Cytotoxicity against human A549 cells after 72 hrs by MTT assay; format: functional, cell-based; details: A549, 72 h; in short: as §1
HeLa [2] = assay: Induction of apoptosis in human HeLa cells at IC90 after 24 hrs by propidium iodide staining-based FACS flow cytometric analysis in presence of caspase-8 inhibitor Z-IETD-FMK; format: functional, cell-based
HeLa [3] = assay: Cell cycle arrest in human HeLa cells assessed as accumulation at G2/M phase at 2 times IC50 after 24 hrs by propidium iodide staining-based FACS flow cytometric analysis (reference value: 21.66%); format: functional
HeLa [4] = assay: Cell cycle arrest in human HeLa cells assessed as accumulation at G1 phase at 2 times IC50 after 24 hrs by propidium iodide staining-based FACS flow cytometric analysis (reference value: 51.97%); format: functional
HeLa [5] = assay: Cell cycle arrest in human HeLa cells assessed as accumulation at G2/M phase at IC50 after 24 hrs by propidium iodide staining-based FACS flow cytometric analysis (reference value: 21.66%); format: functional
HeLa [6] = assay: Cell cycle arrest in human HeLa cells assessed as accumulation at S phase at IC50 after 24 hrs by propidium iodide staining-based FACS flow cytometric analysis (reference value: 16.22%); format: functional
Escherichia coli = assay: Induction of Escherichia coli XL1 blue pUC18 DNA cleavage assessed as conversion of supercoiled DNA to relaxed circular DNA at 2 mM after 90 mins by agarose gel electrophoresis
In short: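 Supercoiled pUC18 (262 ng, from E. coli XL1 blue) incubated with 2 mM compound in 20 μL of 40 mM bicarbonate buffer pH 8.4 at 37 °C for 90 min. Reaction stopped with loading buffer. Analyzed on 1% agarose in TAE pH 8.24 at 80 V and stained with ethidium bromide (0.5 µg/mL).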

HeLa [7] = assay: Cell cycle arrest in human HeLa cells assessed as accumulation at G1 phase at IC50 after 24 hrs by propidium iodide staining-based FACS flow cytometric analysis (reference value: 51.97%); format: functional
HeLa [8] = assay: Induction of apoptosis in human HeLa cells at IC90 after 24 hrs by propidium iodide staining-based FACS flow cytometric analysis in presence of caspase-3 inhibitor Z-DEVD-FMK; format: functional, cell-based
HeLa [9] = assay: Induction of apoptosis in human HeLa cells at IC90 after 24 hrs by propidium iodide staining-based FACS flow cytometric analysis in presence of caspase-9 inhibitor Z-LEHD-FMK; format: functional, cell-based
DNA [10] = assay: Binding affinity to calf thymus DNA at 20 to 80 uM after 1.5 hrs by UV-vis spectrophotometric analysis; format: nucleic-acid assay; details: Bos taurus
In short: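 UV–Vis spectra (200–800 nm, 1 cm cells) of compound at 20, 40, 60 or 80 μM, with or without 0.12 mM CT-DNA. CT-DNA was dissolved in 10 mM Tris-HCl pH 7.9. Mixtures were in 40 mM bicarbonate buffer pH 8.4, incubated 1.5 h at 37 °C with occasional vortexing.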

[11] = tested on: Radical scavenging activity; assay: Antioxidant activity assessed as DPPH radical scavenging activity after 30 mins by spectrophotometric analysis; format: functional
In short: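 Test solutions at 8–1000 μM in methanol mixed 1:1 by volume with 200 μM DPPH in methanol, kept 30 min in the dark at room temperature. Absorbance read at 517 nm against blanks without DPPH. Percent scavenging = (A_DPPH − A_sample)/A_DPPH × 100. IC50 (concentration halving DPPH absorbance) read from a plot of % versus concentration. Ascorbic acid and BHT used as standards.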

HeLa [12] = assay: Cell cycle arrest in human HeLa cells assessed as accumulation at subG1 phase at IC50 after 24 hrs by propidium iodide staining-based FACS flow cytometric analysis (reference value: 9.10%); format: functional
HeLa [13] = assay: Cell cycle arrest in human HeLa cells assessed as accumulation at subG1 phase at 2 times IC50 after 24 hrs by propidium iodide staining-based FACS flow cytometric analysis (reference value: 9.10%); format: functional
HeLa [14] = assay: Cell cycle arrest in human HeLa cells assessed as accumulation at S phase at 2 times IC50 after 24 hrs by propidium iodide staining-based FACS flow cytometric analysis (reference value: 16.22%); format: functional
DNA [15] = assay: Binding affinity to calf thymus DNA after 1.5 hrs by spectroscopic titration; format: nucleic-acid assay; details: Bos taurus
In short: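 Absorbance titration in 40 mM bicarbonate buffer pH 8.4. Compound held fixed at 40 μM, CT-DNA varied at (0.2–1.6) × 10⁻⁴ M. Mixtures incubated 1.5 h at 37 °C, then UV–Vis spectra recorded from 200 to 800 nm. K_B taken from a plot of [DNA]/(εA − εF) versus [DNA].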

HeLa [16] = assay: Cell cycle arrest in human HeLa cells assessed as accumulation at subG1 phase after 24 hrs by propidium iodide staining-based FACS flow cytometric analysis; format: functional

Compound | IC50 (K562) [µM] | IC50 (MDA-MB-361) [µM] | IC50 (HeLa [1]) [µM] | IC50 (MDA-MB-453) [µM] | IC50 (MRC5) [µM] | IC50 (A549) [µM] | Activity (HeLa [2]) | Activity (HeLa [3]) | Activity (HeLa [4]) | Activity (HeLa [5]) | Activity (HeLa [6]) | Activity (Escherichia coli) | Activity (HeLa [7]) | Activity (HeLa [8]) | Activity (HeLa [9]) | Activity (DNA [10]) | IC50 [11] [µM] | Activity (HeLa [12]) | Activity (HeLa [13]) | Activity (HeLa [14]) | further results
CCOC(=O)/C(CC(=O)c1cccc2c1C(=O)c1ccccc1C2=O)=N\Nc1ccccc1 | 40 | 40 | 40 | 40 | 40 | 40 | – | – | – | – | – | – | – | – | – | – | – | – | – | – | –
CCOC(=O)/C(CC(=O)c1cccc2c1C(=O)c1ccccc1C2=O)=N\NC(=S)NCc1ccco1 | 2.63 | 47.8 | 19 | 19.4 | 38.6 | 22.6 | Active | Active | Active | Active | Active | inactive | Active | Active | Active | Active | 35.8 | Active | Active | Active | –
O=C1O[C@H]([C@@H](O)CO)C(O)=C1O [ASCORBIC ACID] | – | – | – | – | – | – | – | – | – | – | – | – | – | – | – | – | 15.9 | – | – | – | –
CCOC(=O)/C(CC(=O)c1cccc2c1C(=O)c1ccccc1C2=O)=N\NC(=S)Nc1ccccc1 | 3.59 | 6.61 | 8.19 | 6.91 | 11.8 | 9.89 | Active | 7.61% | 44.72% | 24.11% | 17.82% | inactive | 44.66% | Active | Active | Active | 26.2 | 11.21% | 23.74% | 19.4% | Kb (DNA [15]): 9.3 ×10⁹ /M; Activity (HeLa [16]): Dose-dependent effect
Cc1cc(C(C)(C)C)c(O)c(C(C)(C)C)c1 [BUTYLATED HYDROXYTOLUENE] | – | – | – | – | – | – | – | – | – | – | – | – | – | – | – | – | 33.9 | – | – | – | –
CCOC(=O)/C(CC(=O)c1cccc2c1C(=O)c1ccccc1C2=O)=N\NC(=S)NCc1cccnc1 | 2.17 | 50.5 | 18.1 | 17.7 | 13.6 | 23.4 | Active | Active | Active | Active | Active | inactive | Active | Active | Active | Active | 46.9 | Active | Active | Active | –
CCOC(=O)/C(CC(=O)c1cccc2c1C(=O)c1ccccc1C2=O)=N/NC(N)=S | 7.99 | 30.7 | 14.4 | 13.6 | 36.2 | 29 | Active | Active | Active | Active | Active | inactive | Active | Active | Active | Active | 20.5 | Active | Active | Active | Kb (DNA [15]): 0.55 ×10⁹ /M
CCOC(=O)/C(=C/C(=O)c1cccc2c1C(=O)c1ccccc1C2=O)Nc1ccccc1 | 100 | 100 | 100 | 100 | 100 | 100 | – | – | – | – | – | – | – | – | – | – | – | – | – | – | –
CCOC(=O)/C(CC(=O)c1cccc2c1C(=O)c1ccccc1C2=O)=N\NC(=S)NCc1cccs1 | 2.8 | 25.4 | 8.25 | 13.5 | 24.4 | 12.9 | Active | 3.79% | 40.07% | 15.34% | 20.62% | inactive | 32.36% | Active | Active | Active | 66.5 | 28.61% | 36.27% | 13.79% | Activity (HeLa [16]): Dose-dependent effect
CC[n+]1c(-c2ccccc2)c2cc(N)ccc2c2ccc(N)cc21 | – | – | – | – | – | – | – | – | – | – | – | – | – | – | – | – | – | – | – | – | Kb (DNA [15]): 7 ×10⁷ /M
CCOC(=O)/C(CC(=O)c1cccc2c1C(=O)c1ccccc1C2=O)=N\NC(=S)NC1CCCCC1 | 2.35 | 32.6 | 9.15 | 4.64 | 13.6 | 13.9 | Active | Active | Active | Active | Active | inactive | Active | Active | Active | Active | 16.4 | Active | Active | Active | –
CCCCNC(=S)N/N=C(/CC(=O)c1cccc2c1C(=O)c1ccccc1C2=O)C(=O)OCC | 3.8 | 30.8 | 10.9 | 11.5 | 21.1 | 19.6 | Active | Active | Active | Active | Active | inactive | Active | Active | Active | Active | 25.8 | Active | Active | Active | –
CCOC(=O)/C(CC(=O)c1cccc2c1C(=O)c1ccccc1C2=O)=N\NC(=S)Nc1ccc(C)cc1 | 3.97 | 32.6 | 21 | 11.3 | 30.3 | 22.5 | Active | Active | Active | Active | Active | inactive | Active | Active | Active | Active | 41 | Active | Active | Active | Kb (DNA [15]): 2.91 ×10⁹ /M
